Measurements gathered from unrelated publications.
PIK3CA M1043I: Phosphatidylinositol 4,5-bisphosphate 3-kinase catalytic subunit alpha isoform (PIK3CA, Homo sapiens, UniProt P42336, M1043I)
PIK3CA H1047Y: Phosphatidylinositol 4,5-bisphosphate 3-kinase catalytic subunit alpha isoform (PIK3CA, Homo sapiens, UniProt P42336, H1047Y)
PIK3CA E542K: Phosphatidylinositol 4,5-bisphosphate 3-kinase catalytic subunit alpha isoform (PIK3CA, Homo sapiens, UniProt P42336, E542K)
PIK3CA Q546K: Phosphatidylinositol 4,5-bisphosphate 3-kinase catalytic subunit alpha isoform (PIK3CA, Homo sapiens, UniProt P42336, Q546K)
PIK3CA I800L: Phosphatidylinositol 4,5-bisphosphate 3-kinase catalytic subunit alpha isoform (PIK3CA, Homo sapiens, UniProt P42336, I800L)
PIK3CA E545K: Phosphatidylinositol 4,5-bisphosphate 3-kinase catalytic subunit alpha isoform (PIK3CA, Homo sapiens, UniProt P42336, E545K)
PIK3CA H1047L: Phosphatidylinositol 4,5-bisphosphate 3-kinase catalytic subunit alpha isoform (PIK3CA, Homo sapiens, UniProt P42336, H1047L)
PIK3CA: Phosphatidylinositol 4,5-bisphosphate 3-kinase catalytic subunit alpha isoform (PIK3CA, Homo sapiens, UniProt P42336)

Compound	target	assay	conditions	remaining binding [%]
FC(F)(F)c1ccc2c(c1)nc(-c1cccnc1)n2C1CC1	PIK3CA M1043I	cell-free assay, competition with immobilised ligand	1 µM	100
O=C(c1ccc(Nc2ncc(Cl)c(-c3ccc(Cl)s3)n2)cc1)N1CCC(N2CCCC2)CC1	PIK3CA H1047Y	binding, competition with immobilised ligand	1 µM	100
O=S(=O)(NC1CCC(c2cc(F)ccc2F)(S(=O)(=O)c2ccc(Cl)cc2)CC1)C(F)(F)F (stereo not shown)	PIK3CA E542K	cell-free assay, competition with immobilised ligand	1 µM	100
c1cncc(-c2cccc(Nc3nccc(NC4CCCCC4)n3)c2)c1	PIK3CA M1043I	binding, competition with immobilised ligand	10 µM	84
O=C(NCCCN1CCOCC1)c1ccc(Nc2ncc(Cl)c(-c3ccc(Cl)s3)n2)cc1	PIK3CA Q546K	binding, competition with immobilised ligand	1 µM	100
c1cnn2ncc(-c3ccnc(N4CCC45COC5)n3)c2c1	PIK3CA I800L	binding	1 µM	68
CCC(=O)N[C@H]1CC[C@@H](C(=O)N(C)c2ccc(-c3nc4ccccc4o3)cc2)C1	PIK3CA E545K	cell-free assay, competition with immobilised ligand	1 µM	74
COc1cnc(Nc2cccc(S(N)(=O)=O)c2)nc1N1CCN(c2ccccc2)CC1	PIK3CA H1047L	binding, competition with immobilised ligand	1 µM	81
F[C@@H]1CCN(c2nccc(-c3cnn4ncccc34)n2)C1	PIK3CA H1047L	binding	1 µM	100
O=C(Nc1c[nH]nc1C(=O)NC1CCNCC1)c1cc(F)cc(F)c1	PIK3CA E545K	binding, competition with immobilised ligand	1 µM	64
CN(C)c1ncc(F)c(-c2cnn3ncccc23)n1	PIK3CA E545K	binding	1 µM	63
O=C(NCCCN1CCOCC1)c1ccc(Nc2nccc(-c3cc4ccccc4s3)n2)cc1	PIK3CA H1047Y	binding, competition with immobilised ligand	1 µM	73
C[C@@H]1CCN(c2nccc(-c3cnn4ncccc34)n2)C1	PIK3CA Q546K	binding	1 µM	79
C[C@@]1(Cc2ccc(C#N)cc2)C(=O)N(c2cc(Cl)cc(Cl)c2)c2ncc(C(=O)NC3(c4nc(C5CCC5)no4)CC3)n21	Phosphatidylinositol 4,5-bisphosphate 3-kinase catalytic subunit alpha isoform (PIK3CA, Homo sapiens, UniProt P42336, E545A)	cell-free assay, competition with immobilised ligand	1 µM	100
CN1CCN(c2ccc(Nc3nccc(-c4cccc([N+](=O)[O-])c4)n3)cc2C(F)(F)F)CC1	PIK3CA E545K	binding	10 µM	36
O=c1nc(-c2ccccn2)sc2ccccc12	PIK3CA E542K	cell-free assay, competition with immobilised ligand	1 µM	89
CN(C)c1nccc(-c2cnc3ncccn23)n1	PIK3CA	binding	1 µM	71
CC(=O)c1c(NS(C)(=O)=O)c2cc(-c3ccc(Cl)cc3)c(-c3ccc(Cl)cc3Cl)nc2n(C)c1=O	PIK3CA	cell-free assay, competition with immobilised ligand	1 µM	100
N[C@H]1CCN(c2nccc(-c3cnn4ncccc34)n2)C1	PIK3CA I800L	binding	1 µM	100
C=CC(=O)N1CCC(C(=O)NCC(=O)N2CCN(c3nc(-c4cnc(N)nc4C(F)F)nc(N4CCOCC4)n3)CC2)CC1	PIK3CA I800L	binding, competition with immobilised ligand	1 µM	0
CN(C)CC#Cc1ccc(OCCCc2sc(N3CCc4cccc(C(=O)Nc5nc6ccccc6s5)c4C3)nc2C(=O)O)c(F)c1	PIK3CA M1043I	cell-free assay, competition with immobilised ligand	1 µM	96
Cc1cnn2ncc(-c3ccnc(N(C)C)n3)c2c1	PIK3CA E542K	binding	1 µM	79
